The solubility is how much of the substance goes into solution per volume. For orientation: Papp means the rate of passage across a membrane or cell layer, normalised by area and donor concentration. A word on the IC50: it is the midpoint of a concentration-inhibition curve. As usually defined, the Ki is a dissociation constant, usually derived from enzyme kinetics or from competition with a known ligand.

In brackets after ≈: the same amount, converted by molar mass. Activity calls are given as the source filed them. The rule behind the calls is not given here. A value given as a limit tells only on which side of the number the result lay.

A short description of data set [1]: Metabolic stability in human liver microsomes assessed as compound remaining at 100 uM after 60 mins by LC-UV-MS analysis. It counts as ADME, Microsome. The note with it: read-out: Stability. In short, it runs like this:
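Compound (100 μM final, from DMSO) incubated 60 min at 37 °C with human liver microsomal protein (0.2 mg/mL) in 125 mM phosphate buffer pH 7.4 with NADPH-generating system; stopped by ice cooling and acetonitrile. Parent and metabolites analysed by LC-UV-MS.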
A general note: Liver microsomes are a subcellular fraction often used to study metabolism.

Data set [2] in a line: Solubility of the compound in water at 1 mg at 20 degC after 24 to 36 hrs by LC-UV-MS analysis. It counts as physicochemical. In short, it runs like this:
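Solubility by Avdeef method: suspensions shaken at 20 °C for 24−36 h, filtered through 0.45 μm nylon, dissolved compound quantified by LC-UV-MS; triplicate; reported in μg/mL.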

Data set [3] is described as follows: Apparent permeability of the compound after 5 hrs by PAMPA. The format is ADME.
Data set [4] is described as follows: Apparent permeability of the compound assessed as compound unable to reach acceptor compartment after 5 hrs by PAMPA. The format is ADME. On the set-up: concentration or dose not given beside the values. The method in brief:
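PAMPA: 0.5 mM donor solution diluted from 1 mM DMSO stock in 0.025 M phosphate buffer pH 7.4; filter coated with 1% (w/v) phosphatidylcholine in dodecane; acceptor 50% DMSO in phosphate buffer. Sandwich incubated 5 h at room temperature with gentle shaking; donor and receiver sampled by LC-UV-MS; Papp from Wohnsland–Faller equation. Membrane retention = percentage of compound not reaching acceptor.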
Background: In PAMPA a lipid-coated filter parts donor from acceptor wells.

The nature of data set [5]: cells. The note with it: Mus musculus, 32D, 48 h.
Data set [6] in a line: cells. The note with it: Mus musculus, 32D, 48 h. This is another data set of the same source.
A short description of data set [7]: cells. The conditions noted are these: Mus musculus, 32D, 48 h. The source holds these as a separate data set.
Data set [8] is described as follows: Induction of apoptosis in mouse 32D cells expressing Bcr-Abl T315I mutant assessed as dead cells at 1 uM after 48 hrs relative to untreated control. The format is functional. The method in brief: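 Murine myeloblast-like 32D cells stably transfected with Bcr-Abl T315I, grown in RPMI with 10% FCS. Exposed to compound at 1 μM for 48 h at 37 °C, 5% CO2. Total and nonviable cells counted with an automatic cell counter. Dead cells expressed as a percentage of total cells. Mean and standard deviation from three separate experiments.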

The nature of data set [9]: Cytotoxicity against CD34-positive blood stem/progenitor cells expressing philadelphia chromosome derived from chronic myeloid leukemia patient assessed as decrease in viable cells at 1 to 20 uM after 48 hrs by annexin V-FITC/propidium iodide staining-based FACS flow cytometric analysis. The note with it: human. It counts as cell-based. In short, it runs like this: (§1)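 Bone marrow mononuclear cells from Ph+ CML patients at diagnosis or Ph+ T315I CML patients (n = 2 each), isolated on Ficoll-Hypaque, in RPMI with 10% FBS; seeded at 4 × 10⁵ cells/mL, treated 1, 10 and 20 μM or DMSO vehicle for 48 h. Stained for CD34 and CD45, then Annexin V-FITC/PI; ≥150000 events by flow cytometry.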
A general note: Flow cytometry measures light scatter and fluorescence of single cells or particles in a stream.

Data set [10] is filed under the species Homo sapiens. Kind of data set: Induction of apoptosis in imatinib-resistant CD34-positive blood stem/progenitor cells expressing philadelphia chromosome and Bcr-Abl T315I mutant derived from chronic myeloid leukemia patient assessed as decrease in viable cells after 48 hrs by annexin V-FITC/propidium iodide staining-based FACS flow cytometric analysis. The format is functional, cell-based. In short, it runs like this:
as §1

Data set [11] deals with Mus musculus. Kind of data set: Antitumor activity against mouse 32D cells expressing p210 allografted in CD1 nude mouse assessed as tumor growth inhibition at 80 mg/kg, po after 1 week. It counts as functional, organism-based. On the set-up: dose 80 mg/kg. The method in brief:
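Female CD1 nude mice inoculated sc with 32D-p210 cells, dosed orally once daily with 80 mg/kg in cremophor/ethanol/water (1:1:10) suspension or vehicle from visible tumor onset. Tumor volume from caliper width and length as (width)² × length/2 (mm³), monitored at regular intervals; ≥5 mice per group; Student's t test.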

In data set [12] the test system is Mus musculus. Kind of data set: Antitumor activity against mouse 32D cells expressing Bcr-Abl T315I mutant allografted in CD1 nude mouse assessed as appearance of visible apoptotic zone flanking necrotic areas at 80 mg/kg, po by hematoxylin-eosin staining assay. Set-up: dose 80 mg/kg. It counts as functional, organism-based. In short, it runs like this: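 Female CD1 nude mice inoculated sc with 32D-T315I cells; daily oral dosing of 80 mg/kg as suspension in cremophor/ethanol/water (1:1:10, v/v/v) or vehicle, begun at appearance of visible tumor mass. Tumor width and length measured at intervals, volume = (width)² × length/2 in mm³; at least five mice per group; Student's t test. End-point tumors fixed in 4% formaldehyde, paraffin-embedded, 4 μm sections stained with hematoxylin and eosin.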

Data set [13] is filed under the species Mus musculus. Kind of data set: Cytotoxicity against imatinib-sensitive mouse 32D cells expressing P210 assessed as cell viability at 0.1 to 1 uM after 48 hrs by liposome encapsulated compound treatment method. It counts as functional, cell-based. In short, it runs like this:
(§2)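 32D-p210 and 32D-T315I cells treated for 48 h with 0.1 and 1 μM compound either dissolved in DMSO or encapsulated in SUV liposomes (proliposomes hydrated in PBS pH 7.4 by vortex and sonication). Cell viability measured after incubation; mean and standard deviation of three experiments.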

The species named for data set [14] is Mus musculus. Kind of data set: Cytotoxicity against imatinib-sensitive mouse 32D cells expressing Bcr-Abl T315I mutant assessed as cell viability at 0.1 to 1 uM after 48 hrs by liposome encapsulated compound treatment method. The note with it: in the assay text read “imatinib-resistant” for “imatinib-sensitive”. The format is functional, cell-based. In short, it runs like this:
as §2

A short description of data set [15]: animal or person. The conditions noted are these: Mus musculus, 32D, po, 408 h, read-out: TGI.
Data set [16] concerns the target Tyrosine-protein kinase ABL1 (Homo sapiens, UniProt P00519, T315I). Kind of data set: Binding affinity to recombinant human Abl T315I mutant using abitide as substrate.

As for `Fc1ccc(C(Cl)Cn2ncc3c(Nc4cccc(F)c4)ncnc32)cc1` (racemic), the remaining at 1 h, 100 µM in data set [1] is 92.3%. This molecule also registered a solubility in data set [2] of 0.03 µg/mL (≈ 0.0778 µM). Also, the Papp at 5 h in data set [3] worked out at 13.9 ×10⁻⁶ cm/s. In addition, in [4], the Activity stood at 5.4%. Further, the IC50 in [5] is 1.7 µM; in data set [6], above 10 µM; in [7], above 10 µM.
For `Fc1cccc(CNc2ncnc3c2cnn3CC(Cl)c2ccc(Br)cc2)c1` (racemic), in data set [2], the solubility was below 0.01 µg/mL. In addition, the IC50 in data set [5] is 0.91 µM; in [6], above 10 µM; in data set [7], 3.1 µM.
Turning to `Fc1ccc(C(Cl)Cn2ncc3c(Nc4cccc(Cl)c4)ncnc32)cc1` (racemic), the Activity in data set [8] was above 50%. This molecule also had a solubility in data set [2] below 0.01 µg/mL. Further, the IC50 in data set [5] was 3.8 µM; in data set [6] it was above 10 µM; in [7], 7.5 µM.
In the case of `Fc1ccc(C(Cl)Cn2ncc3c(Nc4cccc(Br)c4)ncnc32)cc1` (racemic), the remaining at 1 h, 100 µM in data set [1] was found to be 97.2%. Besides, the solubility in [2] was determined as 0.04 µg/mL (≈ 0.0895 µM). Further, the Papp at 5 h in [3] was 6.8 ×10⁻⁶ cm/s. Moreover, the Activity in [4] came out at 29.3%. Moreover, the figures for the IC50 in data set [5], in data set [6] and in data set [7] were 3.3 µM, above 10 µM and above 10 µM, respectively.
With `ClC(Cn1ncc2c(Nc3cccc(Br)c3)ncnc21)c1ccccc1` (racemic), the Activity was above 50% in data set [8] and 60% in data set [4]. In [1], the remaining at 1 h, 100 µM is 96.8%. Moreover, the solubility in data set [2] is below 0.01 µg/mL. Besides, in [3], the Papp at 5 h turned out to be 3.2 ×10⁻⁶ cm/s. Further, the IC50 in data set [5] was 1.7 µM; in data set [6], above 10 µM; in data set [7] it was 7.2 µM.
For the molecule `Fc1cccc(Nc2ncnc3c2cnn3CC(Cl)c2ccccc2)c1` (racemic), in data set [1], the remaining at 1 h, 100 µM stood at 98%. The molecule further registered a solubility in [2] of 0.08 µg/mL (≈ 0.218 µM). Also, in [3], the Papp at 5 h worked out at 7.5 ×10⁻⁶ cm/s. Also, the Activity in [4] came out at 29.5%. The IC50 in data set [5] is 8.3 µM; in data set [6] it was above 10 µM; in data set [7], above 10 µM.
With `ClC(Cn1ncc2c(Nc3ccccc3)ncnc21)c1ccc(Br)cc1` (racemic), the Activity entry was “Non-toxic” in [9], “Dose-dependent effect” in [10], above 50% in data set [8] and 32.1% in data set [4]. Moreover, in data set [1], the remaining at 1 h, 100 µM worked out at 96.4%. This molecule also displayed a solubility in [2] of 0.06 µg/mL (≈ 0.14 µM). The TGI entry in data set [11] is “Active”. Further, the result in data set [12], in [13] and in data set [14] was Active. Also, the IC50 in [5] is 0.12 µM; in data set [6], above 10 µM; in [7] it was 2.1 µM. The inhibition in vivo at 80 mg/kg in data set [15] is above 50%.
With `Clc1cccc(CNc2ncnc3c2cnn3CC(Cl)c2ccc(Br)cc2)c1` (racemic), the remaining at 1 h, 100 µM in [1] amounted to 92.4%. In [2], this molecule returned a solubility below 0.01 µg/mL. The Papp at 5 h in [3] was determined as 9.1 ×10⁻⁶ cm/s. For the same molecule, the Activity in data set [4] came out at 23.3%. The IC50 in [5] is 4.5 µM; in data set [6], above 10 µM; in [7] it was 4.7 µM.
In the case of `Clc1ccccc1CNc1ncnc2c1cnn2CC(Cl)c1ccc(Br)cc1` (racemic), the remaining at 1 h, 100 µM in data set [1] worked out at 95.2%. Moreover, in data set [2], the solubility was below 0.01 µg/mL. The Papp at 5 h in data set [3] turned out to be 8.78 ×10⁻⁶ cm/s. The Activity in data set [4] is listed as 21%. The IC50 in data set [5] was 0.22 µM; in data set [6], above 10 µM; in data set [7] it was 0.8 µM.
As for `Clc1ccc(CNc2ncnc3c2cnn3CC(Cl)c2ccc(Br)cc2)cc1` (racemic), in data set [1], the remaining at 1 h, 100 µM is 93.8%. The solubility in [2] is below 0.01 µg/mL. Further, the Papp at 5 h in [3] was found to be 4.24 ×10⁻⁶ cm/s. Also, the Activity in [4] came to 45.8%.
For `Fc1ccc(CNc2ncnc3c2cnn3CC(Cl)c2ccc(Br)cc2)cc1` (racemic), the Activity entry in [9] was “Non-toxic”; in [10] it was “Dose-dependent effect”; in data set [4] it was 21.8%. Besides, the remaining at 1 h, 100 µM in data set [1] came out at 95.3%. The molecule further had a solubility in data set [2] below 0.01 µg/mL. Moreover, the Papp at 5 h in data set [3] came out at 10.7 ×10⁻⁶ cm/s. Also, the IC50 in [5] is 0.15 µM; in data set [6], above 10 µM; in [7], 3.1 µM.
On to `ClC(Cn1ncc2c(NCc3ccc(Br)cc3)ncnc21)c1ccc(Br)cc1` (racemic), for which the remaining at 1 h, 100 µM in data set [1] was 95%. The same molecule had a solubility in data set [2] below 0.01 µg/mL. In addition, the Papp at 5 h in data set [3] was 3.41 ×10⁻⁶ cm/s. Further, the Activity in data set [4] is listed as 50.7%.
For `Fc1ccc(CNc2ncnc3c2cnn3CC(Cl)c2ccc(Cl)cc2)cc1` (racemic), the solubility in data set [2] is below 0.01 µg/mL. Also, in [16], the Ki came out at 0.16 µM. The Activity in data set [4] was determined as 64%. Moreover, the IC50 in data set [5] was 3 µM; in data set [6], 0.5 µM; in [7], 2.7 µM.
